Source: ChEMBL document CHEMBL1909507, “Substituted phenyl 4-(2-oxoimidazolidin-1-yl)benzenesulfonamides as antimitotics. Antiproliferative, antiangiogenic and antitumoral activity, and quantitative structure-activity relationships” (Eur J Med Chem, 2011)
One block for each compound: values may come before it. Calls of active or inactive are those of the source. No cut-off for these calls is given here.

Experiments:
[1] = system: M21; assay: Cell cycle arrest in human M21 cells assessed as accumulation at S phase at 5 times IC50 after 24 hrs using propidium iodide staining by flow cytometric analysis (reference value: 30%); type: functional
Procedure, shortened: (§1)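 Cells were trypsinized, fixed in ice-cold ethanol, treated with RNase, and stained with propidium iodide (1 mg/mL stock) for 1 h on ice. Cell-cycle distribution was measured by flow cytometry.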

[2] = system: CHO-VV 3-2; assay: Ratio of IC50 for colchicine and vinblastine-resistant CHO-VV 3-2 cells to IC50 for CHO cells; type: functional, Cricetulus griseus
Procedure, shortened: (§2)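 Each ratio is the IC50 in the resistant line divided by the IC50 in its parental line (CHO for CHO-TAX 5-6 and CHO-VV 3-2; CEM for CEM-VLB).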

[3] = system: M21; assay: Antiproliferative activity against human M21 cells after 48 hrs by SRB assay; type: functional, cell-based; settings: M21, 48 h
Procedure, shortened: (§3)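 Adherent cells were seeded per line (e.g. HT-29 5000, M21 3500, MCF7 7500, CHO and CHO-VV 3-2 and CHO-TAX 5-6 1000 cells/well) and grown 24 h at 37 °C, 5% CO₂. DMSO-solubilized drug was diluted in medium and added at 1000–0.98 nM for 48 h. Cells were fixed with cold 10% TCA and stained with 0.1% sulforhodamine B, with absorbance read at 530–565 nm.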

[4] = system: CHO; assay: Antiproliferative activity against Chinese hamster CHO after 48 hrs by SRB assay; settings: Cricetulus griseus
[5] = system: HT-1080; assay: Antiproliferative activity against human HT1080 after 48 hrs by SRB assay; type: functional, cell-based; settings: HT-1080, 48 h; procedure, shortened: as §3
[6] = system: CHO-TAX 5-6; assay: Ratio of IC50 for paclitaxel-resistant CHO-TAX 5-6 cells to IC50 for CHO cells; type: functional, Cricetulus griseus; procedure, shortened: as §2
[7] = system: K562; assay: Antiproliferative activity against human K562 after 48 hrs by SRB assay; type: functional, cell-based; settings: K562, 48 h
[8] = system: M21; assay: Cell cycle arrest in human M21 cells assessed as accumulation at G0/G1 phase at 5 times IC50 after 24 hrs using propidium iodide staining by flow cytometric analysis (reference value: 61%); type: functional; procedure, shortened: as §1
[9] = system: SK-OV-3; assay: Antiproliferative activity against human SKOV3 after 48 hrs by SRB assay; type: functional, cell-based; settings: SK-OV-3, 48 h; procedure, shortened: as §3
[10] = system: CHO-VV 3-2; assay: Antiproliferative activity against colchicine and vinblastine-resistant CHO-VV 3-2 cells after 48 hrs by SRB assay; type: functional, cell-based; settings: Cricetulus griseus, CHO-VV 3-2, 48 h; procedure, shortened: as §3
[11] = system: MCF7; assay: Antiproliferative activity against human MCF7 cells after 48 hrs by SRB assay; type: functional, cell-based; settings: MCF7, 48 h; procedure, shortened: as §3
[12] = system: HT-1080; assay: Antitumor activity against human HT1080 cells xenografted in chicken chorioallantoic membrane assessed as inhibition of tumor growth at 3 ug, iv measured on day 17 by CAM assay; type: functional
Procedure, shortened: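 Fertilized chicken eggs were incubated 10 days, then 3.5 × 10⁵ HT-1080 cells/egg were applied to the exposed chorioallantoic membrane. On day 11, drug was given iv in DMSO diluted in excipient (ethanol:cremophor:PBS 6.25:6.25:87.5). Read-out was tumor wet weight as % of untreated eggs, plus chick mortality. Data were pooled from two independent experiments of 10–12 eggs each.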

[13] = Antiproliferative activity against mouse P388D1 after 48 hrs by SRB assay; settings: P388D1, 48 h
[14] = system: M21; assay: Cell cycle arrest in human M21 cells assessed as accumulation at G2/M phase at 5 times IC50 after 24 hrs using propidium iodide staining by flow cytometric analysis (reference value: 9%); type: functional; procedure, shortened: as §1
[15] = system: MDA-MB-231; assay: Antiproliferative activity against human MDA-MB-231 after 48 hrs by SRB assay; type: functional, cell-based; settings: MDA-MB-231, 48 h
[16] = Antiproliferative activity against human multidrug-resistant CEM/VLB cells after 48 hrs by SRB assay; type: functional
[17] = system: CHO-TAX 5-6; assay: Antiproliferative activity against paclitaxel-resistant CHO-TAX 5-6 cells after 48 hrs by SRB assay; type: functional, cell-based; settings: Cricetulus griseus, CHO-TAX 5-6, 48 h; procedure, shortened: as §3
[18] = system: MDA-MB-231; assay: Displacement of N,N'-ethylenebis(iodoacetamide) from beta-tubulin colchicine-binding site in human MDA-MB-231 cells at 1000 times IC50 preincubated for 2 hrs before N,N'-ethylenebis(iodoacetamide) addition measured after 1.5 hrs by chemiluminescence assay; type: cell-based
Procedure, shortened: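 EBI (100, final) was added for 1.5 h at 37 °C with drug present; control was 0.5% DMSO. Sonicated lysates (20 µg protein) were run on 10% SDS-PAGE and blotted with anti-β-tubulin TUB 2.1. The β-tubulin–EBI adduct was scored by ECL.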

[19] = system: M21; assay: Disruption of cytoskeleton microtubule structure of human M21 cells at 5 times IC50 after 16 hrs by indirect immunofluorescence assay; type: functional, cell-based
Procedure, shortened: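 Cells were fixed in 3.7% formaldehyde, permeabilized with saponin, and stained with anti-β-tubulin TUB 2.1, Alexa-488 anti-mouse secondary and DAPI. Fluorescence microscopy was used for imaging.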

[20] = Antiproliferative activity against mouse B16F0 after 48 hrs by SRB assay
[21] = system: DU-145; assay: Antiproliferative activity against human DU145 after 48 hrs by SRB assay; type: functional, cell-based; settings: DU-145, 48 h
[22] = system: CCRF-CEM; assay: Antiproliferative activity against human CEM after 48 hrs by SRB assay; type: functional, cell-based
[23] = system: L1210; assay: Antiproliferative activity against mouse L1210 after 48 hrs by SRB assay; type: functional, cell-based; settings: L1210, 48 h
[24] = system: CCRF-CEM; assay: Ratio of IC50 for human multidrug-resistant CEM/VLB cells to IC50 for human CEM cells; type: functional; procedure, shortened: as §2
[25] = system: HT-29; assay: Antiproliferative activity against human HT-29 cells after 48 hrs by SRB assay; type: functional, cell-based; settings: HT-29, 48 h; procedure, shortened: as §3
[26] = Toxicity against fertilized chicken embryo assessed as mortality at 3 ug, iv by CAM assay; type: organism-based, Gallus gallus; settings: in vivo, read-out: Activity
Procedure, shortened: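 HT-1080 fibrosarcoma cells (3.5 × 10⁵ cells/egg) grafted onto the chorioallantoic membrane of fertilized chicken eggs (10 days preincubation). On day 11, drug in DMSO diluted into excipient (ethanol:cremophor:PBS 6.25:6.25:87.5) given iv at 3 µg per egg. Chick mortality recorded over 7-day tumor growth period. Untreated eggs as negative controls and for normalization. Cumulative results from two independent experiments, 10–12 eggs each.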

IC50 [11]: 620 nM
IC50 [25]: 350 nM
Compound: O=C1NCCN1c1ccc(S(=O)(=O)Nc2ccc(F)c(F)c2)cc1
IC50 [3]: 220 nM

IC50 [11]: 230 nM
IC50 [25]: 230 nM
Compound: Cc1ccc(NS(=O)(=O)c2ccc(N3CCNC3=O)cc2)cc1C
IC50 [3]: 94 nM

IC50 [11]: 610 nM
IC50 [25]: 520 nM
Compound: COc1ccc(NS(=O)(=O)c2ccc(N3CCNC3=O)cc2)cc1OC
IC50 [3]: 340 nM

IC50 [11]: > 1000 nM
IC50 [25]: > 1000 nM
Compound: CC(C)(C)c1ccc(NS(=O)(=O)c2ccc(N3CCNC3=O)cc2)cc1
IC50 [3]: > 1000 nM

IC50 [11]: 230 nM
IC50 [25]: 190 nM
Compound: Cc1cccc(NS(=O)(=O)c2ccc(N3CCNC3=O)cc2)c1C
IC50 [3]: 110 nM

IC50 [11]: 230 nM
IC50 [25]: 180 nM
Compound: Cc1ccc(NS(=O)(=O)c2ccc(N3CCNC3=O)cc2)c(C)c1
IC50 [3]: 150 nM

IC50 [11]: > 1000 nM
IC50 [25]: > 1000 nM
Compound: CC(C)(C)c1cc(NS(=O)(=O)c2ccc(N3CCNC3=O)cc2)cc(C(C)(C)C)c1
IC50 [3]: > 1000 nM

The remaining lines, values behind:

Compound: O=C1NCCN1c1ccc(S(=O)(=O)Nc2cccc(Cl)c2)cc1
Activity [1]: 33%
Ratio IC50 [2]: 1.6
IC50 [3]: 25 nM
IC50 [4]: 96 nM
IC50 [5]: 68 nM
Ratio IC50 [6]: 0.6
IC50 [7]: 69 nM
Activity [8]: 5%
IC50 [9]: 70 nM
IC50 [10]: 150 nM
IC50 [11]: 79 nM
inhibition [12]: inactive
IC50 [13]: 78 nM
Activity [14]: 62%
IC50 [15]: 200 nM
IC50 [16]: 170 nM
IC50 [17]: 58 nM
Activity [18]: Active
Activity [19]: Active
IC50 [20]: 190 nM
IC50 [21]: 230 nM
IC50 [22]: 77 nM
IC50 [23]: 77 nM
Ratio IC50 [24]: 2.2
IC50 [25]: 55 nM
mortality [26]: 8%

Compound: O=C1NCCN1c1ccc(S(=O)(=O)Nc2ccc(F)cc2)cc1
IC50 [3]: 230 nM
IC50 [11]: 690 nM
IC50 [25]: 370 nM

Compound: O=C1NCCN1c1ccc(S(=O)(=O)Nc2ccc(C3CCCCC3)cc2)cc1
IC50 [3]: > 1000 nM
IC50 [11]: > 1000 nM
IC50 [25]: > 1000 nM

Compound: O=C1NCCN1c1ccc(S(=O)(=O)Nc2ccc(I)cc2)cc1
IC50 [3]: 260 nM
IC50 [11]: 600 nM
IC50 [25]: 650 nM

Compound: Cc1ccccc1NS(=O)(=O)c1ccc(N2CCNC2=O)cc1
IC50 [3]: 150 nM
IC50 [11]: 280 nM
IC50 [25]: 200 nM

Compound: O=C1NCCN1c1ccc(S(=O)(=O)Nc2cccc(Oc3ccccc3)c2)cc1
IC50 [3]: 83 nM
IC50 [11]: 220 nM
IC50 [25]: 200 nM

Compound: CCCCc1ccc(NS(=O)(=O)c2ccc(N3CCNC3=O)cc2)cc1
IC50 [3]: 450 nM
IC50 [11]: 770 nM
IC50 [25]: 610 nM

Compound: COc1ccccc1NS(=O)(=O)c1ccc(N2CCNC2=O)cc1
IC50 [3]: 300 nM
IC50 [11]: 770 nM
IC50 [25]: 550 nM

Compound: N#CCc1ccc(NS(=O)(=O)c2ccc(N3CCNC3=O)cc2)cc1
IC50 [3]: > 1000 nM
IC50 [11]: > 1000 nM
IC50 [25]: > 1000 nM

Compound: CCC(C)c1ccc(NS(=O)(=O)c2ccc(N3CCNC3=O)cc2)cc1 (configuration not stated)
IC50 [3]: > 1000 nM
IC50 [11]: > 1000 nM
IC50 [25]: > 1000 nM

Compound: CCCCCCOc1ccc(NS(=O)(=O)c2ccc(N3CCNC3=O)cc2)cc1
IC50 [3]: > 1000 nM
IC50 [11]: > 1000 nM
IC50 [25]: > 1000 nM
